Measured values as given in ChEMBL document CHEMBL2375313, “Synthesis, in vitro antitumor evaluation and DNA-binding study of novel tetrahydroquinolines and some derived tricyclic and tetracyclic ring systems” (Eur J Med Chem, 2013).

Columns and labels:
Format in all cases: functional
HOP-92 = test: Cytotoxicity against human HOP92 cells assessed as growth inhibition at 10 uM after 48 hrs by sulphorhodamine B assay; details: HOP-92, 48 h, read-out: GI
How it was run: (§1)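 NCI-60 one-dose screen per the NCI Drug Evaluation Branch protocol. Cells given a single 10 µM concentration with 48 h continuous exposure. Growth estimated by sulphorhodamine B protein assay. Result expressed as percentage growth inhibition relative to untreated growth.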

NCI-H23 = test: Cytotoxicity against human NCI-H23 cells assessed as growth inhibition at 10 uM after 48 hrs by sulphorhodamine B assay; details: NCI-H23, 48 h, read-out: GI; how it was run: as §1
[1] = Cytotoxicity against human EKVX cells assessed as growth inhibition at 10 uM after 48 hrs by sulphorhodamine B assay; details: read-out: GI; how it was run: as §1
A549 = test: Cytotoxicity against human A549 cells assessed as growth inhibition at 10 uM after 48 hrs by sulphorhodamine B assay; details: A549, 48 h, read-out: GI; how it was run: as §1
NCI/ADR-RES = test: Cytotoxicity against human NCI/ADR-RES cells assessed as growth inhibition at 10 uM after 48 hrs by sulphorhodamine B assay; details: read-out: GI; how it was run: as §1
SNB-75 = test: Cytotoxicity against human SNB75 cells assessed as growth inhibition at 10 uM after 48 hrs by sulphorhodamine B assay; details: SNB-75, 48 h, read-out: GI; how it was run: as §1
U-251 = test: Cytotoxicity against human U251 cells assessed as growth inhibition at 10 uM after 48 hrs by sulphorhodamine B assay; details: U-251, 48 h, read-out: GI; how it was run: as §1
SNB-19 = test: Cytotoxicity against human SNB19 cells assessed as growth inhibition at 10 uM after 48 hrs by sulphorhodamine B assay; details: SNB-19, 48 h, read-out: GI; how it was run: as §1
SF-295 = test: Cytotoxicity against human SF295 cells assessed as growth inhibition at 10 uM after 48 hrs by sulphorhodamine B assay; details: SF-295, 48 h, read-out: GI; how it was run: as §1
DU-145 = test: Cytotoxicity against human DU145 cells assessed as growth inhibition at 10 uM after 48 hrs by sulphorhodamine B assay; details: DU-145, 48 h, read-out: GI; how it was run: as §1
SF-268 = test: Cytotoxicity against human SF268 cells assessed as growth inhibition at 10 uM after 48 hrs by sulphorhodamine B assay; details: SF-268, 48 h, read-out: GI; how it was run: as §1
PC-3 = test: Cytotoxicity against human PC3 cells assessed as growth inhibition at 10 uM after 48 hrs by sulphorhodamine B assay; details: PC-3, 48 h, read-out: GI; how it was run: as §1
UACC-62 = test: Cytotoxicity against human UACC62 cells assessed as growth inhibition at 10 uM after 48 hrs by sulphorhodamine B assay; details: UACC-62, 48 h, read-out: GI; how it was run: as §1
SK-MEL-2 = test: Cytotoxicity against human SK-MEL-2 cells assessed as growth inhibition at 10 uM after 48 hrs by sulphorhodamine B assay; details: SK-MEL-2, 48 h, read-out: GI; how it was run: as §1
SK-MEL-5 = test: Cytotoxicity against human SK-MEL-5 cells assessed as growth inhibition at 10 uM after 48 hrs by sulphorhodamine B assay; details: SK-MEL-5, 48 h, read-out: GI; how it was run: as §1
M14 = test: Cytotoxicity against human M14 cells assessed as growth inhibition at 10 uM after 48 hrs by sulphorhodamine B assay; details: M14, 48 h, read-out: GI; how it was run: as §1
LOX IMVI = test: Cytotoxicity against human LOXIMVI cells assessed as growth inhibition at 10 uM after 48 hrs by sulphorhodamine B assay; details: read-out: GI; how it was run: as §1
UO-31 = test: Cytotoxicity against human UO31 cells assessed as growth inhibition at 10 uM after 48 hrs by sulphorhodamine B assay; details: UO-31, 48 h, read-out: GI; how it was run: as §1
CAKI-1 = test: Cytotoxicity against human Caki1 cells assessed as growth inhibition at 10 uM after 48 hrs by sulphorhodamine B assay; details: CAKI-1, 48 h, read-out: GI; how it was run: as §1
RXF 393 = test: Cytotoxicity against human RXF393 cells assessed as growth inhibition at 10 uM after 48 hrs by sulphorhodamine B assay; details: RXF 393, 48 h, read-out: GI; how it was run: as §1
ACHN = test: Cytotoxicity against human ACHN cells assessed as growth inhibition at 10 uM after 48 hrs by sulphorhodamine B assay; details: read-out: GI; how it was run: as §1
SR = test: Cytotoxicity against human SR cells assessed as growth inhibition at 10 uM after 48 hrs by sulphorhodamine B assay; details: read-out: GI; how it was run: as §1
A498 = test: Cytotoxicity against human A498 cells assessed as growth inhibition at 10 uM after 48 hrs by sulphorhodamine B assay; details: A498, 48 h, read-out: GI; how it was run: as §1
RPMI-8226 = test: Cytotoxicity against human RPMI8226 cells assessed as growth inhibition at 10 uM after 48 hrs by sulphorhodamine B assay; details: RPMI-8226, 48 h, read-out: GI; how it was run: as §1
MOLT-4 = test: Cytotoxicity against human MOLT4 cells assessed as growth inhibition at 10 uM after 48 hrs by sulphorhodamine B assay; details: MOLT-4, 48 h, read-out: GI; how it was run: as §1
K562 = test: Cytotoxicity against human K562 cells assessed as growth inhibition at 10 uM after 48 hrs by sulphorhodamine B assay; details: K562, 48 h, read-out: GI; how it was run: as §1
HL-60(TB) = test: Cytotoxicity against human HL-60(TB) cells assessed as growth inhibition at 10 uM after 48 hrs by sulphorhodamine B assay; details: HL-60, 48 h, read-out: GI
How it was run: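 NCI-60 one-dose primary screen run to the Drug Evaluation Branch protocol. Cells are exposed to a single 10 µM concentration for 48 h continuously, and growth is read by SRB protein assay. Data are reported as percent growth of treated cells, expressed as % growth inhibition.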

SK-OV-3 = test: Cytotoxicity against human SKOV3 cells assessed as growth inhibition at 10 uM after 48 hrs by sulphorhodamine B assay; details: SK-OV-3, 48 h, read-out: GI; how it was run: as §1
CCRF-CEM = test: Cytotoxicity against human CCRF-CEM cells assessed as growth inhibition at 10 uM after 48 hrs by sulphorhodamine B assay; details: read-out: GI; how it was run: as §1
OVCAR-5 = test: Cytotoxicity against human OVCAR5 cells assessed as growth inhibition at 10 uM after 48 hrs by sulphorhodamine B assay; details: OVCAR-5, 48 h, read-out: GI; how it was run: as §1
OVCAR-4 = test: Cytotoxicity against human OVCAR4 cells assessed as growth inhibition at 10 uM after 48 hrs by sulphorhodamine B assay; details: OVCAR-4, 48 h, read-out: GI; how it was run: as §1
IGROV-1 = test: Cytotoxicity against human IGROV1 cells assessed as growth inhibition at 10 uM after 48 hrs by sulphorhodamine B assay; details: IGROV-1, 48 h, read-out: GI; how it was run: as §1
T47D = test: Cytotoxicity against human T47D cells assessed as growth inhibition at 10 uM after 48 hrs by sulphorhodamine B assay; details: read-out: GI; how it was run: as §1
Hs-578T = test: Cytotoxicity against human Hs578T cells assessed as growth inhibition at 10 uM after 48 hrs by sulphorhodamine B assay; details: read-out: GI; how it was run: as §1
NCI-H522 = test: Cytotoxicity against human NCI-H522 cells assessed as growth inhibition at 10 uM after 48 hrs by sulphorhodamine B assay; details: NCI-H522, 48 h, read-out: GI; how it was run: as §1
HT-29 = test: Cytotoxicity against human HT-29 cells assessed as growth inhibition at 10 uM after 48 hrs by sulphorhodamine B assay; details: HT-29, 48 h, read-out: GI; how it was run: as §1
MCF7 = test: Cytotoxicity against human MCF7 cells assessed as growth inhibition at 10 uM after 48 hrs by sulphorhodamine B assay; details: MCF7, 48 h, read-out: GI; how it was run: as §1
MDA-MB-435 = test: Cytotoxicity against human MDA-MB-435 cells assessed as growth inhibition at 10 uM after 48 hrs by sulphorhodamine B assay; details: MDA-MB-435, 48 h, read-out: GI; how it was run: as §1
HCT-15 = test: Cytotoxicity against human HCT15 cells assessed as growth inhibition at 10 uM after 48 hrs by sulphorhodamine B assay; details: HCT-15, 48 h, read-out: GI; how it was run: as §1
MDA-MB-468 = test: Cytotoxicity against human MDA-MB-468 cells assessed as growth inhibition at 10 uM after 48 hrs by sulphorhodamine B assay; details: MDA-MB-468, 48 h, read-out: GI; how it was run: as §1
HCT-116 = test: Cytotoxicity against human HCT116 cells assessed as growth inhibition at 10 uM after 48 hrs by sulphorhodamine B assay; details: HCT-116, 48 h, read-out: GI; how it was run: as §1

## CC1CCCc2c1nc1ncnc(N)c1c2-c1ccc(Cl)cc1 (stereo unspecified)
HOP-92
  inhibition of growth at 10 µM: 25.3%
NCI-H23
  inhibition of growth at 10 µM: < 10%
[1]
  inhibition of growth at 10 µM: < 10%
A549
  inhibition of growth at 10 µM: < 10%
NCI/ADR-RES
  inhibition of growth at 10 µM: < 10%
SNB-75
  inhibition of growth at 10 µM: 21.5%
U-251
  inhibition of growth at 10 µM: 14.5%
SNB-19
  inhibition of growth at 10 µM: 21.3%
SF-295
  inhibition of growth at 10 µM: < 10%
DU-145
  inhibition of growth at 10 µM: < 10%
SF-268
  inhibition of growth at 10 µM: 12.3%
PC-3
  inhibition of growth at 10 µM: 24.2%
UACC-62
  inhibition of growth at 10 µM: 13.8%
SK-MEL-2
  inhibition of growth at 10 µM: < 10%
SK-MEL-5
  inhibition of growth at 10 µM: 10.2%
M14
  inhibition of growth at 10 µM: < 10%
LOX IMVI
  inhibition of growth at 10 µM: < 10%
UO-31
  inhibition of growth at 10 µM: 10.1%
CAKI-1
  inhibition of growth at 10 µM: < 10%
RXF 393
  inhibition of growth at 10 µM: 11%
ACHN
  inhibition of growth at 10 µM: < 10%
SR
  inhibition of growth at 10 µM: < 10%
A498
  inhibition of growth at 10 µM: 27.7%
RPMI-8226
  inhibition of growth at 10 µM: 21.3%
MOLT-4
  inhibition of growth at 10 µM: < 10%
K562
  inhibition of growth at 10 µM: 25%
HL-60(TB)
  inhibition of growth at 10 µM: 12.4%
SK-OV-3
  inhibition of growth at 10 µM: 12%
CCRF-CEM
  inhibition of growth at 10 µM: 22.2%
OVCAR-5
  inhibition of growth at 10 µM: < 10%
OVCAR-4
  inhibition of growth at 10 µM: 17.8%
IGROV-1
  inhibition of growth at 10 µM: < 10%
T47D
  inhibition of growth at 10 µM: 40%
Hs-578T
  inhibition of growth at 10 µM: 14.7%
NCI-H522
  inhibition of growth at 10 µM: 11%
HT-29
  inhibition of growth at 10 µM: 13.3%
MCF7
  inhibition of growth at 10 µM: < 10%
MDA-MB-435
  inhibition of growth at 10 µM: < 10%
HCT-15
  inhibition of growth at 10 µM: 10%
MDA-MB-468
  inhibition of growth at 10 µM: 20%
HCT-116
  inhibition of growth at 10 µM: 14%
